Source: PubChem (Broad Institute)
CDK5 inh – CDK5/p35 (human) kinase inhibition. Recombinant CDK5/p35, ADP-Glo luminescence, 60 min. inhibition, % at 10 µM. hit rate 0.01% among 330,000;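 active = highest replicate inhibition of at least 50% and at least 75% of replicates reaching 50%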;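 also: plate controls were DMSO neutral control for no effect and GW8510 at 10 µM for full effect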
GSK3 alpha inh – human GSK-3 alpha kinase inhibition; P49840; ADP-Glo luminescence, 60 min; inhibition, % at 10 µM; hit rate 0.1% among 320,000; AID 2650;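 active = more than half of replicates show inhibition above 20%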;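 also: GST-tagged GSK-3 alpha with peptide substrate and 25 µM ATP; 0% = DMSO neutral wells and 100% = GW8510 positive control wells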
Target sequence (P49840 whole entry, looked up): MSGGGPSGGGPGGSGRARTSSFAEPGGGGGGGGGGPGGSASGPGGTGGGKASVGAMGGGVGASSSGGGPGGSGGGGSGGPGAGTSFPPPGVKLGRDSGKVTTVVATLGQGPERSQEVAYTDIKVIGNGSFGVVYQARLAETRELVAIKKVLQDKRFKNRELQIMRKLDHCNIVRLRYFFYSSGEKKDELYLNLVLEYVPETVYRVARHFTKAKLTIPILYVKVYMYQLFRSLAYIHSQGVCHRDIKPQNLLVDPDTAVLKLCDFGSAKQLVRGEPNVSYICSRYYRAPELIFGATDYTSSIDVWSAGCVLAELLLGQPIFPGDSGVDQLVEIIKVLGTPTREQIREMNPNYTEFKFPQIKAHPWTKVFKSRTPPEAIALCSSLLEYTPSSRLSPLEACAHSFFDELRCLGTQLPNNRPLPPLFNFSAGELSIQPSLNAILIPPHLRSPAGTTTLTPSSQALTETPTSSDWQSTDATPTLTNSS
GSK3beta inhib – human GSK3beta kinase inhibition; GST-GSK3beta kinase, ADP-Glo luminescence, 60 min; hits give low values; hit rate 0.038% among 300,000; activity score (negative = inhibition), % at 10 µM;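 active = more than half of replicate wells score below -50%, meaning over 50% inhibition versus plate controls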;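 also: 0% = median DMSO wells and -100% = median GW8510 positive control wells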
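Assay system: GST-tagged human GSK3beta kinase, cell-free; Input: 1.6 ng GSK3beta; Medium: Tris/MgCl2 kinase buffer; Timing: 60 min enzyme reaction, room temperature; Signal: ADP-Glo luminescence quantifying ADP generated by kinase; Evaluation: score relative to plate controls; Benchmarks: DMSO neutral wells and GW8510 at 20 µM as positive.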
STK33 kinase inh – human STK33 kinase inhibition; purified STK33, MBP phosphorylation, ADP-Glo luminescence; inhibition, % at 10 µM; Q9BYT3; hit rate 0.073% among 320,000;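 active = inhibition at or above 25%, using the most active replicate where run in duplicate; inactive = inhibition below 25%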
DYRK1A inh – Dyrk1A (rat) kinase inhibition. ADP-Glo luminescence, NFATc1 peptide. inhibition, % at 12.5 µM. hit rate 0.43% among 310,000. AID 504441; in the data active = inhibition above about 50%;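 also: plate controls were vehicle with enzyme for no effect and no enzyme for full effect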
Active calls of the source: *; nt = not tested or not shown. The sample as a whole holds a higher share of hits than the screen did.

SMILES	CDK5 inh	GSK3 alpha inh	GSK3beta inhib	STK33 kinase inh	DYRK1A inh
OCc1nnn(-c2ccccc2)c1CO	0	-4	-2	-1	0
Cc1ccccc1C(=O)NCC(=O)N1CCN(c2ccccn2)CC1	0	0	nt	0	-2
CCc1c(C)c(C#N)c2nc3ccccc3n2c1NCc1ccccn1	-1	81*	0	4	1
COc1cccc(CN2CC(C(=O)NCc3cccc(Cl)c3)CCC2=O)c1 (centres undefined)	0	nt	0	nt	-2
COc1ccc(Nc2nc(N)c(C(=O)c3ccc(OC)cc3)s2)cc1	15	77*	-65*	4	nt
N=C1CCC(=N)c2c1c(O)c1ccccc1c2O	2	21	1	33*	40
O=c1c(/C=N/O)c(Nc2ccccc2)nc2ccccn12	-1	2	2	57*	nt
Cc1cc(-c2ccc(N=Nc3c(S(=O)(=O)O)cc4cc(S(=O)(=O)O)cc(N)c4c3O)c(C)c2)ccc1N=Nc1c(S(=O)(=O)O)cc2cc(S(=O)(=O)O)cc(N)c2c1O	nt	32	nt	66*	nt
OC(COc1c(Br)cc(Br)cc1Br)CN1CCOCC1 (centres undefined)	-2	nt	-3	nt	1
O=[N+]([O-])c1ccc(-c2nc3ccc([N+](=O)[O-])cc3[nH]2)cc1	-1	0	2	0	29
CC(=O)c1sc(NC(=O)c2ccco2)nc1-c1ccccc1	-1	-1	2	-1	4
O=C(Nc1nccs1)c1ccc(N2CCOCC2)c([N+](=O)[O-])c1	1	4	-8	26*	16
O=C(c1ccc(Cl)cc1)N1CCN(c2ccnc3cc(Cl)ccc23)CC1	1	nt	0	nt	8
CCOc1ccc(-c2cc(CCCC(=O)N3CCN(c4ccc(OC)cc4)CC3)no2)cc1	2	-1	5	-1	5
Cc1ccnc(NC(=O)C(C)n2cc([N+](=O)[O-])cn2)c1 (centres undefined)	2	25	-74*	-2	nt
Cc1cc(N2CCCCC2)nc2ccc(NC(=O)c3ccc(Br)o3)cc12	-1	1	-1	4	2
CCCC1CC(=O)NC1(C(=O)OCC)C(=O)OCC (centres undefined)	0	nt	nt	nt	-4
CCN(CC)C(=O)[C@H]1CC(CC(=O)NCc2ccc(OC)c(OC)c2)C(=O)N2CCc3c([nH]c4ccccc34)[C@]12C (some centres undefined)	1	-4	nt	1	-2
CC(C)(C)C(=O)Nc1nc(-c2ccc3c(c2)OCO3)cs1	nt	2	-2	1	17
COc1ccc2oc3cc(C)[n+]([O-])c(-c4ccc(C)cc4)c3c2c1	1	53*	-55*	1	21
COc1ccc2c(c1OC)C(=O)OC2C1c2c(cc3c(c2OC)OCO3)CCN1C (centres undefined)	2	-2	4	0	7
Nc1nc(-c2ccccc2)[nH]c(=O)c1N	2	2	-1	3	75*
CC1CN(C(=O)CS(=O)(=O)Cc2ccccc2)CC(C)O1 (centres undefined)	-1	-2	2	0	-2
Oc1cc(O)cc(/C=C/c2ccc(O)c(O)c2)c1	22	28	nt	50*	69*
NS(=O)(=O)c1ccc(NC(=O)CSc2nnc(-c3ccc(O)cc3)o2)cc1	0	53*	-2	7	30
SMILES	CDK5 inh	GSK3 alpha inh	GSK3beta inhib	STK33 kinase inh	DYRK1A inh
COc1ccc(Nc2nc(NCCCN3CCOCC3)nc(N)c2[N+](=O)[O-])cc1	1	85*	-56*	2	14
Cc1ccc(CNc2nc(N)c([N+](=O)[O-])c(NCCO)n2)cc1	0	51*	-39	2	nt
CCN(CC)CCNC(=O)c1ccc(NC(=O)C2CCN(c3ncnc4sc(C)c(C)c34)CC2)cc1	0	53*	3	3	32
N#CCCn1cc(/C=N/O)c(-c2ccccc2)n1	4	11	nt	0	8
c1cncc(Nc2nc(-c3cccnc3)cs2)c1	2	10	-11	34*	32
Nc1nc(-c2cc(O)ccc2[N+](=O)[O-])cc(-c2ccccc2)c1[N+](=O)[O-]	0	2	-2	28*	23
CC1(C)CC(=O)C=C(Nc2cc(-c3ccccc3)[nH]n2)C1	2	49	-54*	0	6
COC(=O)c1ccc(S(=O)(=O)NCCc2ccccc2OC)n1C	-3	1	2	-4	26
N#CCCn1cc(/C=N/O)c(-c2cccc([N+](=O)[O-])c2)n1	3	64*	-26	0	20
COc1ccc(N(Cc2cc3ccc(C)cc3[nH]c2=O)C(=O)c2ccco2)cc1	2	-3	-1	-1	-7
C=CC[C@@H](CC(=O)OC(C)(C)C)C(=O)OC[C@H]1CCCN1C(=O)[C@@H](CC=C)CC(=O)N[C@H](CO)Cc1ccccc1	0	-3	nt	1	8
Cc1ccc(N(CC(O)CN2CCCCC2)S(=O)(=O)c2ccccc2)cc1 (centres undefined)	-3	94*	1	-2	-2
COc1cccc(C2C3=C(CC(C)(C)CC3=O)Nc3n[nH]c(C)c32)c1 (centres undefined)	7	78*	-86*	-1	7
COC(=O)C1=C(C)N(Cc2ccccc2)C(=NCc2cccc(C(F)(F)F)c2)N[C@H]1c1cccc(C(F)(F)F)c1	1	3	nt	4	-6
Cc1c(C(C)(C)C)sc(=NC(=O)c2ccccc2O)n1C	1	-1	-3	0	nt
CC(CCC(C)C(C)(C)C)[C@@H]1CC[C@H]2C3C[C@H](OS(O)(=S)=S)[C@H]4C[C@H](OS(O)(=S)=S)[C@@H](OS(O)(=S)=S)C[C@]4(C)[C@H]3CC[C@]12C (stereo partly drawn) (tested in a mixture with another compound)	80*	3	nt	1	70*
CCN(CC)Cc1c(C(=O)N/N=C/c2ccncc2)nnn1-c1nonc1N	0	101*	2	4	9
Cc1sc2ncnc(N3CCC(C(=O)Nc4ccc(OC(F)F)c(Cl)c4)CC3)c2c1C	-3	0	nt	-1	2
CN(C)C=NC1=NN(c2cccc(C(F)(F)F)c2)CC1	0	nt	-1	-1	5
CCn1c2ccc(C)cc2c2nc3cc(C(=O)O)ccc3nc21	1	28	-5	57*	28
Cc1n[nH]c(C)c1N=Nc1ccc(Br)cc1	0	2	1	3	34
O=C(NC(=S)Nc1ccc2c(c1)OCCO2)c1ccccc1	3	6	0	-1	-3
COc1ccccc1N1CCN(C(=O)C(C)N(c2ccccc2)S(C)(=O)=O)CC1 (centres undefined)	-3	-4	2	0	-2
Cc1sc2ncnc(N/N=C/c3cccc(O)c3)c2c1C	nt	6	-2	28*	17
O=C1c2ccccc2-c2onc3ccc(NCCCn4ccnc4)c1c23	nt	63*	-29	48*	nt
CCCC(=O)Nc1nc2nc(-c3ccccc3)cc(=O)n2[nH]1	0	-1	5	1	11
CCOc1cc(C2C3=C(CC(C)(C)CC3=O)Nc3n[nH]c(C)c32)ccc1O (centres undefined)	-3	94*	-61*	-1	-2
